From ChEMBL document CHEMBL4251677, “Pentaminomycins A and B, Hydroxyarginine-Containing Cyclic Pentapeptides from Streptomyces sp. RK88-1441” (J Nat Prod, 2018)
Activity calls are given as the source filed them. The rule behind the calls is not given here. Starred links: 1 amine or outer side, 2 acyl side, 3 side chain; linkers in the order of their positions; H or OH if unused. Non-standard residues stand in square brackets, D forms with d. Residues, ends and D or L forms follow the SMILES beside them. X1 = N=C(N)N(O)CCC[C@H](N[*:1])C(=O)[*:2]

Columns and labels:
[1] = tested on: HeLa; test: Cytotoxicity against human HeLa cells at 30 uM after 24 hrs by EZ-cytox dye based assay; assay type: cell-based
How it was run: (§1)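 Cells were seeded at 5.0 × 10^4 per well and grown 24 h, then exposed to compound for 24 h and washed with PBS. They were incubated 2 h in DMEM with EZ-Cytox reagent, and viability was read as water-soluble formazan optical density at 450 nm.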

[2] = tested on: 4T1; test: Cytotoxicity against mouse 4T1 cells at 30 uM after 24 hrs by EZ-cytox dye based assay; assay type: cell-based; conditions: 4t1, 24 h; how it was run: as §1
[3] = tested on: B16-F0; test: Cytotoxicity against mouse B16F0 cells at 30 uM after 24 hrs by EZ-cytox dye based assay; assay type: cell-based; conditions: b16-f0, 24 h; how it was run: as §1
[4] = tested on: B16-F10; test: Cytotoxicity against mouse B16F10 cells at 30 uM after 24 hrs by EZ-cytox dye based assay; assay type: cell-based; conditions: b16-f10, 24 h; how it was run: as §1
[5] = tested on: B16-F10; test: Antimelanogenic activity in mouse B16F10 cells assessed as inhibition of alpha-MSH-stimulated melanin synthesis up to 10 uM measured after 24 hrs; assay type: functional, cell-based
How it was run: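 B16F10 cells (3.5 × 10^4 per well) were grown 24 h in phenol red-free complete DMEM at 37 °C, 5% CO2. They were then given α-MSH (200 nM) with compound at 0–10 μM for 24 h. Cells were PBS-washed, trypsin-EDTA detached and centrifuged. Melanin was read as absorbance at 405 nm; mean ± SD, n = 3.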

[6] = tested on: B16-F10; test: Antimelanogenic activity in mouse B16F10 cells assessed as inhibition of alpha-MSH-stimulated melanin synthesis by measuring reduction in TRP1 expression up to 10 uM measured after 24 hrs by Western blot analysis; assay type: functional, cell-based
How it was run: (§2)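 B16F10 cells at 1.0 × 10^5 cells/mL were preincubated 24 h, then exposed to α-MSH (100 nM) plus 5, 7.5 or 10 μM compound for 24 h. Cells were lysed in M-per buffer. Whole-cell protein was run on SDS-PAGE and blotted to nitrocellulose, probed with anti-TRP-1 or anti-TRP-2 antibodies, and detected by chemiluminescence on film.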

[7] = tested on: B16-F10; test: Antimelanogenic activity in mouse B16F10 cells assessed as inhibition of alpha-MSH-stimulated melanin synthesis by measuring reduction in TRP2 expression up to 10 uM measured after 24 hrs by Western blot analysis; assay type: functional, cell-based; how it was run: as §2

Compound	Activity [1]	Activity [2]	Activity [3]	Activity [4]	inhibition [5]	inhibition [6]	inhibition [7]
CC(C)C[C@@H]1NC(=O)[C@@H](CC(C)C)NC(=O)[C@H](CCCN(O)C(=N)N)NC(=O)[C@H](Cc2c[nH]c3ccccc23)NC(=O)[C@@H](C(C)C)NC1=O (cyclo(L[dV]W[X1][dL]))	Non-Toxic	Non-Toxic	Non-Toxic	Non-Toxic			
CC(C)C[C@H]1NC(=O)[C@H](CCCN(O)C(=N)N)NC(=O)[C@H](Cc2c[nH]c3ccccc23)NC(=O)[C@@H](C(C)C)NC(=O)[C@H](C(C)C)NC1=O	Non-Toxic	Non-Toxic	Non-Toxic	Non-Toxic	Active	Active	Active
